Hits are enriched below; roughly 1.6% of the tested compounds scored in any of these assays.
PG9 Ab binder = small molecules binding HIV-1 gp120 antibody PG9; AID 624416; hit rate 0.43% among 360,000; TR-FRET gp120-PG9 antibody binding; inhibition, % at 6.7 µM; in the data active means inhibition above about 8.5%
NR1D1 modulator = modulates human Rev-erb alpha binding to DNA. Rev-erbα–FITC-DNA binding, fluorescence polarization, 90 min. AID 1259318. activity, % at 10 µM. hit rate 0.79% among 370,000;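 active means activity above about 14%, limit read from the data; passing the limit was not always enough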
PKA-R1A activ = activates the PKA-R1A holoenzyme complex | PKA-R1A dissociation, Cy5-IP20 fluorescence polarization; scaled: DMSO 0%, 113 µM cGMP 100% | P00514+P68181 | hit rate 0.083% among 340,000 | activation, % at 11.4 µM | AID 504707;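 active means percent activation above the mean of all tested compounds plus 3 SD, cut at about 19% in these data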;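 further: higher means more PKAc released from R1A so a rise in polarization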
NR2E3 ag-1 = human photoreceptor-specific nuclear receptor agonism; Q9Y5X4; CHO-S Gal4-NCOR/VP16-NR2E3 two-hybrid, luciferase; inhibition of corepressor binding, % at 3.98 µM; hit rate 0.35% among 360,000; AID 602229;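 active means inhibition above the mean of all tested compounds plus 3 SD, cut at about 70% in these data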;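 further: higher means lower luciferase signal from less NR2E3 corepressor binding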
Target sequence (Q9Y5X4 whole entry, looked up, the tested form may be a part): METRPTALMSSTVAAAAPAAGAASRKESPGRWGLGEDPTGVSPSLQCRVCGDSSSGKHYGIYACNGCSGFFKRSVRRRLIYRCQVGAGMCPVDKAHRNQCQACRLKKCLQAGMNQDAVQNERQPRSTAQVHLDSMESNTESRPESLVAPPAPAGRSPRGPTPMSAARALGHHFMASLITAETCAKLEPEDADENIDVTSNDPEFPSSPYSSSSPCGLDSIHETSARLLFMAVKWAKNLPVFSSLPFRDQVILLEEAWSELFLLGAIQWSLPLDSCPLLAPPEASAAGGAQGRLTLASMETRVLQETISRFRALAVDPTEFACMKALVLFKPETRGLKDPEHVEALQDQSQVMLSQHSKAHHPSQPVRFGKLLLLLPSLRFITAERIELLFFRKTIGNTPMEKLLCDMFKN
PKA-R2B act = PKA-R2B complex activation; P22694+P31323; PKA-R2B holoenzyme dissociation, Cy5-IP20 fluorescence polarization; R2B truncated from residue 108, S112A mutant; 0% DMSO only, 100% 113 µM cGMP; activation, % at 11.4 µM; hit rate 0.079% among 340,000;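 active means activation above a cutoff set at the mean over all compounds plus 3 SD, cut at about 18% in these data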;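 further: higher means more holoenzyme dissociation and a rise in polarization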
NR2E3 ag-2 = activates human photoreceptor nuclear receptor NR2E3; GST-NR2E3/biotin-RetCOR TR-FRET, 1536-well; Q9Y5X4; AID 2300; inhibition of corepressor binding, % at 4.78 µM; hit rate 0.12% among 320,000;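 active means percent inhibition above the cutoff of mean plus 3 SD of all tested compounds, set per screening campaign, cut at about 20% in these data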
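Material: NR2E3–RetCOR corepressor complex / Incubation: Compound–protein incubation for 5 h at 4 °C / Dosing: compound at 4.8 µM, single dose / Detection: time-resolved FRET / Benchmarks: high control biotin, low control 0.6% DMSO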
R2B FP artifact = fluorescence polarization artifact in PKA-R2B activator counter-screen; activation, % at 11.4 µM; hit rate 6% among 270; shares compounds with PKA-R2B act; FP artifact counterscreen; in the data active means activation above about 20%;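 further: Cy5 labelled IP20 peptide probe with compound but no PKA protein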
PKA-R2B confirm = confirmation of human PKA-R2B complex activators | hit rate 9% among 270 | fluorescence polarization, activation | activation, % at 11.4 µM | shares compounds with PKA-R2B act; in the data active means activation above about 19%
Hits are given with their value; i = inactive; nt = no result shown.

SMILES	PG9 Ab binder	NR1D1 modulator	PKA-R1A activ	NR2E3 ag-1	PKA-R2B act	NR2E3 ag-2	R2B FP artifact	PKA-R2B confirm
COC(=O)CN1C(=S)N(C)C(=O)C1CC(=O)Nc1ccccc1 (configuration not stated)	i	i	i	i	21	i	i	i
CC(C)COC(=O)Cc1c(O)c2ccccc2[nH]c1=O	i	i	i	i	21	i	i	i
Cc1ccc(-c2nc3c(c(=O)[nH]c(=O)n3Cc3ccccc3)n2Cc2ccccc2)o1	i	i	i	i	i	nt	nt	nt
CCc1nc2ccccc2c(C(=O)OCC(=O)NCCCN2CCCC2=O)c1C	i	i	i	i	19	i	i	i
O=C(COC(=O)CCNS(=O)(=O)c1ccccc1)NC1CC1	i	i	i	i	19	nt	i	i
COC(=O)C1CN(Cc2cn(Cc3ccc(OC)cc3)nn2)CCS(=O)(=O)N1Cc1ccc(OC)cc1 (configuration not stated)	nt	i	nt	nt	nt	nt	nt	nt
CCOc1c(Br)cc(/C=C(\C#N)C(=O)NC2CC2)cc1OC	i	i	i	i	19	i	i	i
COc1ccc(CCNC(=O)Nc2ccc3c(c2)[C@]2(CC(=O)N(CC(C)C)C2c2ccccc2)C(=O)N3C)cc1OC (some centres not stated)	nt	i	nt	nt	nt	nt	nt	nt
CSc1ccc(/C=C(\NC(=O)c2ccc(C)cc2)C(=O)Nc2cccc(C)c2)cc1	i	i	i	i	i	i	nt	nt
C[C@H]1[C@@H](N)CC[C@@]23CCCN2C(=O)CCC[C@@H]13	nt	i	nt	nt	nt	nt	nt	nt
COc1cccc(C(=O)Nc2ccccc2F)c1	i	i	i	i	i	i	nt	nt
O=C(Cc1cccc2ccccc12)N/N=C/c1ccc(Sc2cccc3cccnc23)o1	i	i	nt	nt	nt	i	nt	nt
CCC(=O)N1CCN(c2nc3ccccc3s2)CC1	i	i	i	i	i	i	nt	nt
COc1cccc(-n2nnnc2SCC(=O)Nc2nc3c(s2)CCCC3)c1	i	i	i	i	i	i	nt	nt
O=C(OC12CCCN(C1)/C(=C/c1ccccc1)C2)c1ccccc1 (configuration not stated)	nt	i	nt	nt	nt	nt	nt	nt
S=c1[nH]nc(-c2cc(-c3ccccc3)n[nH]2)n1N=Cc1c[nH]c2ccccc12	nt	i	nt	nt	nt	nt	nt	nt
CN(C)S(=O)(=O)c1cccc(-c2cn3ccccc3n2)c1	i	i	i	i	19	i	i	i
COc1ccc(OC)c(C(=O)NC(CC(N)=O)c2ccc(N3CCN(c4ccccn4)CC3)c([N+](=O)[O-])c2)c1 (configuration not stated)	i	i	i	i	21	i	i	i
COc1ccc(C(=O)NC2(C(F)(F)F)N=C3SCCN3C2=O)cc1 (configuration not stated)	i	i	i	i	19	i	i	i
COc1cc(OC)cc(-c2c(-c3cccs3)c3cc(Br)ccc3n2C)c1	i	i	i	i	20	i	i	i
CN(C)c1ccc(N=Nc2ccc(S(=O)(=O)O)cc2)c2ccccc12	i	i	i	i	30	i	i	i
O=S1(=O)c2ccc(N3CCSCC3)cc2Oc2ccccc2CN1Cc1cn(Cc2ccc(Cl)cc2)nn1	nt	i	nt	nt	nt	nt	nt	nt
CCOc1ccc(NC(=O)CN2C(=O)NC3(CCCCCC3)C2=O)cc1	i	i	i	i	20	nt	i	i
CC(=O)N1CCCC(C(=O)c2ccc3c4c(cccc24)CC3)C1 (configuration not stated)	i	i	i	i	25	i	i	i
COCCn1c(SCC(=O)NCCc2ccccc2)nc2c([nH]c3ccccc32)c1=O	nt	nt	i	i	20	i	i	i
NS(=O)(=O)c1ccc(CCNC(=O)c2ccc(Cl)c(S(=O)(=O)N3CCCCC3)c2)cc1	i	i	i	i	18	nt	i	i
Cc1onc(-c2ccccc2)c1C(=O)Nc1ccc(Br)cc1Cl	i	i	i	i	19	i	i	i

Compound activity as filed in PubChem BioAssay.
